From ChEMBL document CHEMBL4725411, “A Phosphoramidate Strategy Enables Membrane Permeability of a Non-nucleotide Inhibitor of the Prolyl Isomerase Pin1” (ACS Med Chem Lett, 2020) come the findings set out here.

pIC50: −log10 of the molar value. Active and inactive are the calls of the source. The calls are words filed in the database; no cut-off is given here.

Broadly, the pIC50 is −log10 of the IC50, conventionally taken in molar units. A higher pIC50 goes with a low IC50. A word on the logP: it is a log measure of how a compound divides between an organic and an aqueous phase.

Data set [1] concerns the target Peptidyl-prolyl cis-trans isomerase NIMA-interacting 1 (Homo sapiens, UniProt Q13526). Description: Displacement of FITC-WFYpSPFLE from human Pin1 (45-163) catalytic domain by fluorescence polarization assay.
The test system of data set [2] is PC-3. Description: Inhibition of colony formation in human PC-3 cells. The format is functional, cell-based. An outline of the steps: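 PC3 cells treated at low density, colony formation scored. Mean of triplicate experiments, error as SD.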
A short description of data set [3]: Octanol/water partition coefficient, logP of compound. The format is physicochemical.
Data set [4] is described as follows: Prodrug conversion in cell free extract. The class given is ADME. An outline of the steps: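 Cell-free control run in medium without cells, then ethyl acetate extraction and UPLC-MS for the intermediate and the free phosphate.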
Data set [5] is described as follows: Prodrug release in human K562 cells assessed as 1R-phosphate binding to Pin1 at 25 uM after 5 hrs by Western blot based cellular thermal shift assay. The following applies: k562, 5 h. The format is ADME, cell-based. An outline of the steps: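 K562 cells exposed to prodrug at 25 μM or 0.25% DMSO for 5 h, then heated across 38–60 °C and lysed. Soluble Pin1 measured by Western blot. Three independent experiments, error as SEM.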
(Immunoblotting shows a protein as a band on a membrane.)

Data set [6] in a line: Prodrug conversion in human MDA-MB-231 cells assessed as increase in Pin1 level at 5 uM in presence of 100 uM TrpGc Hint1 inhibitor. The format is ADME, cell-based. The following applies: mda-mb-231, 5 µM. A digest of the protocol:
(§1)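 MDA-MB-231 cells treated over a dose series for 72 h (longer than 24 h), with or without the Hint1 inhibitor TrpGc at 100 μM. Pin1 abundance at normal temperature used as the read-out.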

Data set [7] in a line: Prodrug conversion in human K562 cells assessed as cytosolic enzyme product of 1-R-phosphate after 5 hrs by UPLC-MS analysis. The class given is ADME, cell-based. Particulars: k562, 5 h. An outline of the steps:
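K562 cells exposed 5 h in serum-free medium, then washed extensively, centrifuged and extracted with ethyl acetate. Products quantified by UPLC-MS. DMSO solvent control subtracted as background. Average of duplicates with full range.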

The test system of data set [8] is PC-3. Description: Antiproliferative activity in human PC-3 cells after 72 hrs by ATP-Glo assay. The format is functional, cell-based. An outline of the steps: (§2)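 PC3 cells grown to higher confluence, compound exposure 72 h. Proliferation read by ATP-Glo luminescence or by MTT.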
The nature of data set [9]: Prodrug release in human MDA-MB-231 cells assessed as 1R-phosphate binding to Pin1 at 25 uM at fixed temperature 48 degC by Western blot based assay. The format is ADME, cell-based. The following applies: mda-mb-231, 25 µM. An outline of the steps: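 MDA-MB-231 cells dosed at 25 μM or with 0.25% DMSO for 5 h, heated at a fixed 48 °C and lysed. Soluble Pin1 measured by Western blot in biological quadruplicates.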

Data set [10] has as its system PC-3. Description: Antiproliferative activity in human PC-3 cells after 72 hrs by MTT assay. The class given is functional, cell-based. A digest of the protocol: as §2
On the technique in general: Tetrazolium assays rely on reduction of a dye to a coloured formazan, in cell work by metabolically active cells.

Data set [11] is described as follows: Prodrug conversion in human MDA-MB-231 cells assessed as increase in Pin1 level mesured longer than 24 hrs. The class given is ADME, cell-based. Particulars: mda-mb-231, 24 h. An outline of the steps:
as §1

Chain of Peptidyl-prolyl cis-trans isomerase NIMA-interacting 1 (Q13526 whole entry, the tested form may be a part): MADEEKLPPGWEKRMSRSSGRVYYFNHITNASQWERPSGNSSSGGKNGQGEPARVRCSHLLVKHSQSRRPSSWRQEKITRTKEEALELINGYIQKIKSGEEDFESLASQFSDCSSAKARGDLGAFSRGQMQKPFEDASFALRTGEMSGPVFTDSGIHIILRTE

`CCOC(=O)CNP(=O)(OC[C@H](Cc1ccccc1)NC(=O)c1cc2ccccc2s1)Oc1ccccc1` (some centres undefined): the pIC50 in [1] was below 5.00. Moreover, in the data set with PC-3 [2], the inhibition entry was “inactive”.

`O=C(N[C@@H](COP(=O)(O)O)Cc1ccccc1)c1cc2ccccc2s1` registered a logP in data set [3] below -4.6.

As to `CCOC(=O)CNP(=O)(OC[C@@H](Cc1ccccc1)NC(=O)c1cc2ccccc2s1)Oc1ccccc1` (some centres undefined), the Drug metabolism entry in data set [4] was “Metabolite_Notdetected”; in data set [5] it was “Metabolite_Detected”; in data set [6], “Metabolite_Notdetected”; in data set [7] it was “Metabolite_Detected”; in [9], “Metabolite_Detected”; in [11], “Metabolite_Detected”. Moreover, the outcome in the data set with PC-3 [8] and in the data set with PC-3 [10] was inactive. In data set [1], the negative logarithm of the IC50 (pIC50) is below 5.00. In data set [3], the logP amounted to 0.27. Besides, in the data set with PC-3 [2], the inhibition entry was “Active”.
